DSG3 Ab inh: inhibitors of pemphigus antibody binding to human desmoglein-3; DSG3-coupled beads, scFv-anti-DSG3-GFP binding, flow cytometry; hits give low values; binding (percent of control), % at 10 µM; 310,000 compounds, 0.48% hits; AID 588358;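 active means binding more than 3 SD below its plate's average and above zero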;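 further: hits lower antibody fragment binding to DSG3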
MEKK2wt PB1 HTS: raises or lowers MEK5 binding to wildtype human MEKK2 PB1 domain; 290,000 compounds, 1.1% hits; bead flow cytometry, Alexa488-MEK5 binding to MEKK2 WT; actives lie on both sides; AID 1531; Q9Y2U5; binding response (% of control), % at 10 µM; in the data active means binding response below about 67% or above about 130%
UBC13 polyUb: blocks human UBC13 polyubiquitin chain formation; 330,000 compounds, 0.47% hits; inhibition, % at 20 µM; P61088; TR-FRET; in the data active means inhibition above about 45%, passing the limit was not always enough
MEKK2mut PB1 HTS: signal of MEK5 binding to mutant human MEKK2 PB1 domain | bead flow cytometry, Alexa488-MEK5 binding to MEKK2 mutant | 290,000 compounds, 0.35% hits | percent response, % at 10 µM; in the data active means percent response above about 24%, passing the limit was not always enough
Apaf1 inhib: human Apaf-1 inhibition; O14727; reconstituted apoptosome caspase-3 activity, DEVD-Rh110 fluorescence; inhibition, % at 20 µM; 330,000 compounds, 0.71% hits; AID 489030; active means inhibition of at least 40% at 20 µM;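 further: plate controls were DMSO wells for no effect and DEVD-CHO caspase inhibitor wells for full effect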
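System: reconstituted apoptosome with Apaf-1, cytochrome c, caspase-9, procaspase-3, dATP; Signal: Rh110 fluorescence intensity; Schedule: 30 min compound preincubation, 50 min activation, room temperature; Reagent: cytochrome c trigger plus (Z-DEVD)2-Rh110 caspase-3 substrate.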
MEKK3 PB1 HTS: modulators (inhibitors or enhancers) of MEK5 binding to human MEKK3 PB1 domain; Q99759; bead-based flow cytometry, Alexa488-MEK5 binding to MEKK3; actives lie on both sides; 0 = blocked by unlabeled MEK5, 100 = vehicle; binding response (% of control), % at 10 µM; 290,000 compounds, 1.4% hits; AID 1529;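 active means binding response more than 3 SD above or below the average of its plate-row segment, actives on both sides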;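 further: Alexa488 bead fluorescence after subtracting the streptavidin-only scavenger bead signal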
MEKK2wt confirm: raises or lowers MEK5 binding to wildtype human MEKK2, retest. shares compounds with MEKK3 PB1 HTS. bead flow cytometry, Alexa488-MEK5 binding to MEKK2 WT; actives lie on both sides. binding response (% of control), % at 10 µM. 5,900 compounds, 2.4% hits. AID 1892; in the data active means binding response below about 16% or above about 210%; inactive means in between
MEKK2mut confirm: signal of MEK5 binding to mutant human MEKK2, retest; shares compounds with MEKK3 PB1 HTS; bead flow cytometry, Alexa488-MEK5 binding to MEKK2 mutant; percent response, % at 10 µM; 5,900 compounds, 2% hits; in the data active means percent response mostly above about 71%, no sharp cut-off; inactive means mostly below about 38%;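 further: higher means compound restores mutant binding toward wildtype level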
MEKK3 confirm: MEKK3-MEK5 PB1 inhibition, single concentration confirmation; shares compounds with MEKK3 PB1 HTS; bead flow cytometry, Alexa488-MEK5 binding to MEKK3; hits give low values; binding response (% of control), % at 10 µM; 5,900 compounds, 1.8% hits; AID 1894;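 active means binding response below 72% of control, or above a set upper limit, though filed actives all read lower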;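 further: 100% = DMSO only wells and 0% = binding blocked by excess unlabeled MEK5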
Casp3 UBC13 ctr: counter-screen for UBC13 inhibitors: human caspase-3 inhibition. Recombinant caspase-3, Caspase-Glo 3/7 luminescence, 60 min. 1,400 compounds, 4% hits. inhibition, % at 20 µM. shares compounds with UBC13 polyUb;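 active means mean inhibition across replicates above about 26%, limit read from the data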;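 further: plate controls were DMSO with caspase-3 for no effect and DMSO wells lacking enzyme for full effect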
UBC13 conf: human UBC13 polyubiquitin inhibition, confirmed; shares compounds with UBC13 polyUb; UBC13 polyubiquitination, TR-FRET, biochemical; inhibition, % at 10 µM; 1,400 compounds, 68% hits; AID 488859; in the data active means inhibition above about 45%
* hit, by the source's call; i = inactive; ? = inconclusive; . = no result shown; ! = not active in a repeat; [ ] = another dose, or the depositor's remark. Sampled rows, rich in hits. Any-hit rate of the full collection: about 3.2%.

SMILES	DSG3 Ab inh	MEKK2wt PB1 HTS	UBC13 polyUb	MEKK2mut PB1 HTS	Apaf1 inhib	MEKK3 PB1 HTS	MEKK2wt confirm	MEKK2mut confirm	MEKK3 confirm	others
CN(CC(=O)Nc1ccccc1Cl)C(=O)c1ccc(N2C(=O)CCC2=O)cc1	103	.	-2	.	1	.	.	.	.
O=C(CSc1ccc(Cl)cc1)N1CCN(c2ccc([N+](=O)[O-])cc2Cl)CC1	?	95	6	0	16	98	.	.	.
Cc1ccc(C(=O)NCCN2C3=NC[C@@H](Cc4ccccc4)N3C[C@H]2Cc2ccc(O)cc2)cc1Br	.	185*	104*	52*	32	107	200	56	113	Casp3 UBC13 ctr=-3;UBC13 conf=93*
COc1cc2c3nnc(-c4ccc(F)cc4)c-3cn(Cc3ccccc3)c2cc1OC	i	178*	82*	46*	32	111	187	47	102	Casp3 UBC13 ctr=-2;UBC13 conf=50*
c1ccc(Nc2nc(NCc3ccco3)c3ccccc3n2)cc1	130	174*	48*	10	16	100	190	62	115	Casp3 UBC13 ctr=-1;UBC13 conf=76*
CCC(C)[C@H](N)c1cn([C@@H](Cc2cc3ccccc3[nH]2)C(=O)N2CCNCC2)nn1 (stereo partly specified)	104	151*	94*	34	-11	92	147	45	111	Casp3 UBC13 ctr=-5;UBC13 conf=81*
CCOc1ccccc1NC(=O)C(OC(=O)c1ccccc1O)c1ccccc1 (stereo unspecified)	103	93	30	-1	7	97	.	.	.
COc1cccc(-c2cc(C(=O)NCc3ccco3)c3ccccc3n2)c1	125	95	-2	0	7	97	.	.	.
Cc1ccc(NC(=O)c2cc(S(=O)(=O)NCCC3=CCCCC3)ccc2F)cc1F	95	112	-1	1	6	114	.	.	.
COc1ccccc1NC(=O)CN1CCC(n2c(C)nc3cc(F)ccc32)CC1	.	2.0*[inhibitor]	104*	-16	14	2.0*[inhibitor]	106	5	106	Casp3 UBC13 ctr=2;UBC13 conf=112*
O=C(NCC1CCCCC1)C1(CC2CC(c3cccc(Br)c3)=NO2)CCNCC1 (stereo unspecified)	100	145*	51*	15	23	101	125	16	101	Casp3 UBC13 ctr=5;UBC13 conf=52*
COc1cc2c3nnc(-c4ccc(F)cc4)c-3cn(Cc3ccc(F)cc3)c2cc1OC	116	193*	65*	36*	26	91	190	57	100	Casp3 UBC13 ctr=-4;UBC13 conf=41
N#C/C(C(N)=O)=C1/SC=C(c2ccccc2)N1c1ccccc1	104	96	35	20	8	107	.	.	.
CC(C)CNC(=O)COc1ccc(Sc2ccc(OCC(=O)NCC(C)C)cc2)cc1	95	102	-16	-1	-6	103	.	.	.
COc1ccc2[nH]c3c(c2c1)CCN1C(=O)C(CC(=O)NC(C)(C)C)C[C@H](C(=O)N2CCOCC2)[C@@]31CCC1CCCC1 (stereo partly specified)	93	.	.	.	25	.	.	.	.
Nc1nnn(CC(=O)N/N=C/c2ccc(Cl)cc2Cl)n1	.	94	3	-1	1	101	.	.	.
O=C(CCCCCN1C(=O)c2cccc3cccc(c23)C1=O)NCc1cccnc1	104	51	76*	-44	-6	49*[inhibitor]	105	6	105	Casp3 UBC13 ctr=-3;UBC13 conf=58*
CC1(C)CC(=O)C(C#N)=C(NCCCO)C1	99	90	-2	-3	-5	89	.	.	.
COc1ccc(C[C@H]2CN3C(=NC[C@H]3Cc3ccccc3)N2CCNC(=O)CCC2CCCCC2)cc1	108	164*	66*	36	31	104	160	33	108	Casp3 UBC13 ctr=0;UBC13 conf=62*
CC(C)(C)OC(=O)N[C@H](C(=O)OC(C)(C)C)c1ccc2ccccc2c1	99	.	-13	.	23	.	.	.	.
CN(C(=O)COC(=O)c1cc(=O)[nH]c2ccccc12)c1ccccc1	95	.	-13	.	7	.	.	.	.
CCOC(=O)c1c(-c2ccccc2)oc2ccc(OC(C)C(=O)O)cc12 (stereo unspecified)	97	105	15	5	-1	101	.	.	.
COc1ccc(C[C@H]2CN3C(=NC[C@@H]3Cc3ccc(O)cc3)N2CCNC(=O)c2ccc(C)c(Br)c2)cc1	115	247*	74*	96*	33	111	196	48	109	Casp3 UBC13 ctr=0;UBC13 conf=56*
CC(C)C[C@H](N)c1cn([C@@H](Cc2cc3ccccc3[nH]2)C(=O)N2CCNCC2)nn1	112	147*	72*	32	-12	106	136	53	106	Casp3 UBC13 ctr=7;UBC13 conf=77*
CCCCCc1cc(=O)oc2c(C(CCN(CC)CC)c3ccc(N(C)C)cc3)c(OC)cc(OC)c12 (stereo unspecified)	105	166*	80*	23	30	108	185	37	109	Casp3 UBC13 ctr=-2;UBC13 conf=39
Cc1cc(C)c2nc(NCCCNC(=S)NCCCN(C)C)c(C#N)cc2c1	106	164*	50*	37	9	97	165	42	109	Casp3 UBC13 ctr=5;UBC13 conf=42
Oc1ccc(CNc2ccccc2F)c2cccnc12	102	104	12	4	1	102	.	.	.
COc1cccc2c(N/N=C/c3ccccc3)cc(C)nc12	100	102	-3	-3	11	100	.	.	.
C#CCOCCOCCOCCNc1nc(N2CCN(C(=O)[C@H](Cc3ccc(O)cc3)n3cc([C@@H](N)C(C)CC)nn3)CC2)nc(N2CCN(C(=O)[C@H](Cc3cc4ccccc4[nH]3)n3cc([C@@H](N)C(C)CC)nn3)CC2)n1 (stereo partly specified)	114	208*	77*	59*	33	111	194	65	108	Casp3 UBC13 ctr=-2;UBC13 conf=66*

Assay outcomes: PubChem, several laboratories
